This is an account of results in ChEMBL document CHEMBL1122861, “Synthesis and activity profiles of novel cyclic opioid peptide monomers and dimers” (J Med Chem, 1985).

pIC50, pKi: −log10 of the molar value. Where a SMILES comes first, the peptide text is derived from it. Bridges are numbered along the chain shown (N, C = ends). [ ]: non-standard residue; d: D form. Orn = NCCC[C@H](N)C(=O)O

As a reminder, the pKi is the negative decadic logarithm of the Ki, by convention in mol/L. A low value points to a large Ki. The term pIC50 denotes the negative decadic logarithm of the IC50, by convention in mol/L. Lower therefore signals a large IC50.

One assay concerns the target Mu-type opioid receptor (Rattus norvegicus, UniProt P33535). The experiment in a line: Evaluated for its ability to displace [3H]DAGO binding to Opioid receptor mu 1 from rat brain homogenate. The assay is classed as tissue-based.
Assay [1] has as its target Delta-type opioid receptor (Rattus norvegicus, UniProt P33533). Kind of assay: Displacement of [3H]DSLET from Opioid receptor delta 1 from rat brain homogenate. The assay is classed as tissue-based. For orientation: Loss of bound radioactivity is the signal in a displacement assay; it reports binding, not function.
The species named for assay [2] is Cavia porcellus. The experiment in a line: Tested for inhibition of electrically evoked contractions of the guinea pig ileum(GPI). In kind it is functional. An outline of the steps:
(§1)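 Isolated tissue bioassay, electrically evoked contractions; inhibition measured. A log dose–response curve with [Leu5]enkephalin as standard was run on each ileum or vas preparation. Test-peptide IC50 values were normalized against that standard by a published procedure. Mean of three determinations ±SEM.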

The next assay is filed under the species Mus musculus. The experiment in a line: Tested for inhibition of electrically evoked contractions of the mouse vas deferens(MVD). The assay is classed as functional. An outline of the steps: as §1
The species named for assay [3] is Cavia porcellus. The experiment in a line: Tested for sensitivity to naloxone in the guinea pig ileum assay. In kind it is functional. An outline of the steps: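 Electrically stimulated guinea pig ileum. IC50 was determined with and without a fixed 5 nM naloxone. Ke for naloxone as antagonist was derived from the ratio of those IC50 values.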

Chain of Mu-type opioid receptor (P33535 whole entry): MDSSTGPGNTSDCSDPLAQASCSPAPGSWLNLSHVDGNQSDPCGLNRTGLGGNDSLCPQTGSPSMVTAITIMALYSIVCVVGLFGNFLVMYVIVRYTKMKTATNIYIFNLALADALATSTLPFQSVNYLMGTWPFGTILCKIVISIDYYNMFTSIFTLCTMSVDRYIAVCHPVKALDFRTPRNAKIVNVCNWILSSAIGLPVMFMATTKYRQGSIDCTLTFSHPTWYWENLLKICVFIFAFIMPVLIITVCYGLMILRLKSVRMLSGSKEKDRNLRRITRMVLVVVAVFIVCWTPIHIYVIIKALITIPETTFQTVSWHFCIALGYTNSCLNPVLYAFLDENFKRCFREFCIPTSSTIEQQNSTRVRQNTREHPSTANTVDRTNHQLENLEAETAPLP
Chain of Delta-type opioid receptor (P33533 whole entry): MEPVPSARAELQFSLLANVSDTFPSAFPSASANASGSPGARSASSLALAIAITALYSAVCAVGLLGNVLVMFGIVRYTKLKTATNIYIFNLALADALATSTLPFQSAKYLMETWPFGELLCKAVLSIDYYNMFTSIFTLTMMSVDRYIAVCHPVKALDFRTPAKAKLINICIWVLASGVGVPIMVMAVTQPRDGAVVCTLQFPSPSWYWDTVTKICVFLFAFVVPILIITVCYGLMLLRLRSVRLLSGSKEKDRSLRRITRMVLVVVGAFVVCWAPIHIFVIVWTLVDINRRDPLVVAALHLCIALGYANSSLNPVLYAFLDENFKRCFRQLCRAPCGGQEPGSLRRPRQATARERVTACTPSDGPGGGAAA

Turning to `NC(=O)[C@@H]1CCC(=O)NCCCC[C@@H](NC(=O)[C@@H](N)Cc2ccc(O)cc2)C(=O)N[C@@H](Cc2ccccc2)C(=O)N1` [listing 1 of 2 here], the negative logarithm of the Ki (pKi) on Mu-type opioid receptor was 8.84; in assay [1], 8.36. The negative logarithm of the IC50 (pIC50) in the assay filed under Cavia porcellus [2] was 8.53; in the assay filed under Mus musculus, 8.28.

Compound `NC(=O)[C@@H]1CCC(=O)NCCCC[C@@H](NC(=O)[C@@H](N)Cc2ccc(O)cc2)C(=O)N[C@@H](Cc2ccccc2)C(=O)N1` [listing 2 of 2 here] gave a Ke in the assay filed under Cavia porcellus [3] of 1.8 nM.

For `CC(C)C[C@@H]1NC(=O)[C@H](NC(=O)[C@@H](N)Cc2ccc(O)cc2)CCCNC(=O)C[C@@H](C(N)=O)NC1=O`, the pKi is 5.17 at Mu-type opioid receptor and 5.09 in assay [1]. Further, the negative logarithm of the IC50 (pIC50) in the assay listed under Cavia porcellus [2] is 5.27; in the assay filed under Mus musculus, 4.39.

For the compound `NC(=O)[C@@H]1CCCCNC(=O)CC[C@@H](NC(=O)[C@@H](N)Cc2ccc(O)cc2)C(=O)N[C@@H](Cc2ccccc2)C(=O)N1` [listing 1 of 2 here], the pKi was 9.00 on Mu-type opioid receptor and 7.31 in assay [1]. The pIC50 in the assay filed under Cavia porcellus [2] is 8.10; in the assay filed under Mus musculus, 7.00.

In turn, `NC(=O)[C@@H]1CCCCNC(=O)CC[C@@H](NC(=O)[C@@H](N)Cc2ccc(O)cc2)C(=O)N[C@@H](Cc2ccccc2)C(=O)N1` [listing 2 of 2 here] returned a Ke in the assay listed under Cavia porcellus [3] of 0.81 nM.

Turning to `NC(=O)[C@@H]1CCCNC(=O)C[C@@H](NC(=O)[C@@H](N)Cc2ccc(O)cc2)C(=O)N[C@@H](Cc2ccccc2)C(=O)N[C@H](C(N)=O)CCCNC(=O)C[C@@H](NC(=O)[C@@H](N)Cc2ccc(O)cc2)C(=O)N[C@@H](Cc2ccccc2)C(=O)N1` [listing 1 of 2 here], the values for the negative logarithm of the Ki (pKi) (on Mu-type opioid receptor; in assay [1]) were 7.07 and 6.89, respectively. The negative-log IC50 (pIC50) in the assay listed under Cavia porcellus [2] is 5.94; in the assay listed under Mus musculus it was 6.24.

Turning to `NC(=O)[C@@H]1CCCNC(=O)C[C@@H](NC(=O)[C@@H](N)Cc2ccc(O)cc2)C(=O)N[C@@H](Cc2ccccc2)C(=O)N[C@H](C(N)=O)CCCNC(=O)C[C@@H](NC(=O)[C@@H](N)Cc2ccc(O)cc2)C(=O)N[C@@H](Cc2ccccc2)C(=O)N1` [listing 2 of 2 here], the Ke in the assay listed under Cavia porcellus [3] is 1.62 nM.

Take `NC(=O)[C@@H]1CC(=O)NCCC[C@@H](NC(=O)[C@@H](N)Cc2ccc(O)cc2)C(=O)N[C@@H](Cc2ccccc2)C(=O)N[C@H](C(N)=O)CC(=O)NCCC[C@@H](NC(=O)[C@@H](N)Cc2ccc(O)cc2)C(=O)N[C@@H](Cc2ccccc2)C(=O)N1` [listing 1 of 2 here]: the negative logarithm of the Ki (pKi) at Mu-type opioid receptor is 7.59; in assay [1] it was 7.37. The pIC50 is 6.95 in the assay filed under Cavia porcellus [2] and 7.00 in the assay filed under Mus musculus.

Take `NC(=O)[C@@H]1CC(=O)NCCC[C@@H](NC(=O)[C@@H](N)Cc2ccc(O)cc2)C(=O)N[C@@H](Cc2ccccc2)C(=O)N[C@H](C(N)=O)CC(=O)NCCC[C@@H](NC(=O)[C@@H](N)Cc2ccc(O)cc2)C(=O)N[C@@H](Cc2ccccc2)C(=O)N1` [listing 2 of 2 here]: the Ke in the assay filed under Cavia porcellus [3] stood at 1.36 nM.

Regarding `NC(=O)[C@@H]1CCC(=O)NCCC[C@@H](NC(=O)[C@@H](N)Cc2ccc(O)cc2)C(=O)NCC(=O)N1`, the pKi is 5.75 at Mu-type opioid receptor and 5.30 in assay [1]. In addition, the values for the negative logarithm of the IC50 (pIC50) in the assay filed under Cavia porcellus [2] and in the assay listed under Mus musculus were 5.06 and < 4.40, respectively.

For `NC(=O)[C@@H]1CCCNC(=O)C[C@@H](NC(=O)[C@@H](N)Cc2ccc(O)cc2)C(=O)N[C@@H](Cc2ccccc2)C(=O)N1` (H-Y[dD]F[Orn]-NH2; lactam 2-4) [listing 1 of 2 here], the negative-log IC50 (pIC50) in the assay filed under Cavia porcellus [2] was 6.28; in the assay listed under Mus musculus, 5.07.

Consider `NC(=O)[C@@H]1CCCNC(=O)C[C@@H](NC(=O)[C@@H](N)Cc2ccc(O)cc2)C(=O)N[C@@H](Cc2ccccc2)C(=O)N1` (H-Y[dD]F[Orn]-NH2; lactam 2-4) [listing 2 of 2 here], for which, in the assay filed under Cavia porcellus [3], the Ke is listed as 1.28 nM.
